These results are taken from ChEMBL document CHEMBL1155371, “Small molecule inhibitors of the neuropilin-1 vascular endothelial growth factor A (VEGF-A) interaction” (J Med Chem, 2010).

Activity calls are given as the source filed them. The rule behind the calls is not given here. Where a SMILES comes first, the peptide text is derived from it.

In assay [1] the target is T1, Neuropilin-1 (Homo sapiens, UniProt O14786). In words: Displacement of [125I]VEGF-A from human NRP1 expressed in pig aortic endothelial cells at 100 uM. The class given is cell-based. The settings on record: Endothelial cell. In a few lines:
(§1)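 PAE cells stably expressing NRP1 (Ham's F12, 10% FBS, hygromycin B) grown to confluence. Compounds at 0.1−100 μM (single-point inhibition read at 100 μM) were added, then 0.1 nM 125I-VEGF-A165. Nonspecific binding was taken with 100-fold excess unlabeled VEGF. IC50 came from competition curves; three independent experiments, triplicate per concentration, mean ± SEM.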
(In general: In a radioligand displacement assay an active substance lowers the binding of a labelled ligand.)

The test system of assay [2] is A549. In words: Cytotoxicity against human A549 cells after 48 hrs by XTT method. Format: functional, cell-based. In a few lines:
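A549 lung carcinoma cells seeded at 4 × 10^3 per well in serum-free medium, with compound added. After 44 h incubation, XTT labeling reagent was added and cells were incubated a further 4 h, giving 48 h total. Formazan read at 490 nm against a 595 nm reference. Three independent experiments, each in triplicate, reported as mean ± SEM.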

The target in assay [3] is T1, Neuropilin-1. In words: Displacement of [125I]VEGF-A from human NRP1 expressed in pig aortic endothelial cells. The class given is cell-based, Endothelial cell. The method, boiled down:
as §1

Assay [4] has as its target T1, Neuropilin-1. In words: Displacement of […] from NRP1 b1 domain by cell-free assay.
Assay [5] addresses T1, Neuropilin-1. The assay is described as follows: Displacement of [125I]VEGF-A from human NRP1 expressed in human A549 cells. The class given is cell-based.
For assay [6], the target named is T1, Neuropilin-1. The assay is described as follows: Displacement of […] from human NRP1 expressed in human DU145 cells. The class given is cell-based, DU-145.
Assay [7] has as its target T1, Neuropilin-1. The assay is described as follows: Displacement of biotinylated-[…] from human NRP1 expressed in HUVEC. Format: cell-based.
Assay [8] has as its target Vascular endothelial growth factor receptor 1 (Homo sapiens) (UniProt P17948). In words: Displacement of biotinylated-[…] from human VEGFR1 expressed in human DU145 cells. The following applies: DU-145. Format: cell-based.
For assay [9], the target named is Vascular endothelial growth factor receptor 2 (Homo sapiens) (UniProt P35968). The assay is described as follows: Displacement of biotinylated-[…] from human VEGFR2 expressed in human DU145 cells. The settings on record: DU-145. Format: cell-based.
For assay [10], the target named is Vascular endothelial growth factor receptor 1 (Homo sapiens) (UniProt P17948). The assay is described as follows: Displacement of biotinylated-[…] from human VEGFR1 expressed in human A549 cells. Format: cell-based.
Assay [11] concerns the target Vascular endothelial growth factor receptor 2 (Homo sapiens) (UniProt P35968). In words: Displacement of biotinylated-[…] from human VEGFR2 expressed in human A549 cells. Format: cell-based.
The target is the same in assay [12]. In words: Inhibition of VEGF-A-induced VEGFR2 phosphorylation in HUVEC by ELISA. The class given is cell-based. In a few lines: (§2)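 Confluent HUVECs were pretreated 30 min with compound or DMSO vehicle, then stimulated with or without 25 ng/mL VEGF-A165 for 5 min at 37 °C. Tyr1175-phosphorylated and total VEGFR2 in lysates were measured by sandwich ELISA kits. Three independent experiments in duplicate, mean ± SEM.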
(In general: In an ELISA, binding on a coated surface is turned into a signal by an enzyme label.)

Assay [13] has the same target. The assay is described as follows: Inhibition of VEGF-A-induced VEGFR2 phosphorylation in HUVEC at 100 uM by ELISA. The class given is cell-based. The method, boiled down: as §2
Assay [14] has as its system HUVEC. The assay is described as follows: Inhibition of VEGF-A-induced chemotaxis in HUVEC assessed as reduction in cell migration. The class given is functional, cell-based. The settings on record: Homo sapiens. In a few lines: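 HUVECs in EBM/0.1% BSA were pretreated 30 min with compound or DMSO, and 1.5 × 10^5 cells were loaded into collagen I-coated 8 μm-pore transwell inserts. Cells migrated toward 25 ng/mL VEGF or medium control for 4 h at 37 °C. Migrated cells were stained and counted in four fields at ×100. Three experiments in duplicate, mean ± SEM.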

T1 sequence (O14786 whole entry): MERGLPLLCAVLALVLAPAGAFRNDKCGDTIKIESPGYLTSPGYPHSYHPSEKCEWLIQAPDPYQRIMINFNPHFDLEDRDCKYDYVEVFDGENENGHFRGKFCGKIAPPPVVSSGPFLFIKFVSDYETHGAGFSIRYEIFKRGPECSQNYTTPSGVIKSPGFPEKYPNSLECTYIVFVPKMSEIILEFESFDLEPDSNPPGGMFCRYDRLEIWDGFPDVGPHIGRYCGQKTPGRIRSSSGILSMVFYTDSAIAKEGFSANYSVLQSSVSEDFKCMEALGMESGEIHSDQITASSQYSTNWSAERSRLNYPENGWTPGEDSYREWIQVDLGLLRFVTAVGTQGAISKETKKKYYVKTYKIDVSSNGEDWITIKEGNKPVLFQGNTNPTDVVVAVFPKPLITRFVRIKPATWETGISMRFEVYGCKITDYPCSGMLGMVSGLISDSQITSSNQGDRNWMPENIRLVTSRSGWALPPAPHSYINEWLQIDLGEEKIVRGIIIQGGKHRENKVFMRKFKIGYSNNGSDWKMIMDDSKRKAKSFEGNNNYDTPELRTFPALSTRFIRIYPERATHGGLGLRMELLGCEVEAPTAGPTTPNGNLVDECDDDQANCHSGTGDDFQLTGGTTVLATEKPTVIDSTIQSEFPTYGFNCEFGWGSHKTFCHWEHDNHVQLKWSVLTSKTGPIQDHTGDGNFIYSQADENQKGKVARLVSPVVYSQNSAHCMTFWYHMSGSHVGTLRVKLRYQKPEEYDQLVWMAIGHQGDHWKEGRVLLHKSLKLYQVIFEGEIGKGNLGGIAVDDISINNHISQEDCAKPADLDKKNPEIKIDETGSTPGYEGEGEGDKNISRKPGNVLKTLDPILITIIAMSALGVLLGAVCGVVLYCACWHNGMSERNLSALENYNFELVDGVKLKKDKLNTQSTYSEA
Vascular endothelial growth factor receptor 2 (Homo sapiens), sequence (P35968 whole entry): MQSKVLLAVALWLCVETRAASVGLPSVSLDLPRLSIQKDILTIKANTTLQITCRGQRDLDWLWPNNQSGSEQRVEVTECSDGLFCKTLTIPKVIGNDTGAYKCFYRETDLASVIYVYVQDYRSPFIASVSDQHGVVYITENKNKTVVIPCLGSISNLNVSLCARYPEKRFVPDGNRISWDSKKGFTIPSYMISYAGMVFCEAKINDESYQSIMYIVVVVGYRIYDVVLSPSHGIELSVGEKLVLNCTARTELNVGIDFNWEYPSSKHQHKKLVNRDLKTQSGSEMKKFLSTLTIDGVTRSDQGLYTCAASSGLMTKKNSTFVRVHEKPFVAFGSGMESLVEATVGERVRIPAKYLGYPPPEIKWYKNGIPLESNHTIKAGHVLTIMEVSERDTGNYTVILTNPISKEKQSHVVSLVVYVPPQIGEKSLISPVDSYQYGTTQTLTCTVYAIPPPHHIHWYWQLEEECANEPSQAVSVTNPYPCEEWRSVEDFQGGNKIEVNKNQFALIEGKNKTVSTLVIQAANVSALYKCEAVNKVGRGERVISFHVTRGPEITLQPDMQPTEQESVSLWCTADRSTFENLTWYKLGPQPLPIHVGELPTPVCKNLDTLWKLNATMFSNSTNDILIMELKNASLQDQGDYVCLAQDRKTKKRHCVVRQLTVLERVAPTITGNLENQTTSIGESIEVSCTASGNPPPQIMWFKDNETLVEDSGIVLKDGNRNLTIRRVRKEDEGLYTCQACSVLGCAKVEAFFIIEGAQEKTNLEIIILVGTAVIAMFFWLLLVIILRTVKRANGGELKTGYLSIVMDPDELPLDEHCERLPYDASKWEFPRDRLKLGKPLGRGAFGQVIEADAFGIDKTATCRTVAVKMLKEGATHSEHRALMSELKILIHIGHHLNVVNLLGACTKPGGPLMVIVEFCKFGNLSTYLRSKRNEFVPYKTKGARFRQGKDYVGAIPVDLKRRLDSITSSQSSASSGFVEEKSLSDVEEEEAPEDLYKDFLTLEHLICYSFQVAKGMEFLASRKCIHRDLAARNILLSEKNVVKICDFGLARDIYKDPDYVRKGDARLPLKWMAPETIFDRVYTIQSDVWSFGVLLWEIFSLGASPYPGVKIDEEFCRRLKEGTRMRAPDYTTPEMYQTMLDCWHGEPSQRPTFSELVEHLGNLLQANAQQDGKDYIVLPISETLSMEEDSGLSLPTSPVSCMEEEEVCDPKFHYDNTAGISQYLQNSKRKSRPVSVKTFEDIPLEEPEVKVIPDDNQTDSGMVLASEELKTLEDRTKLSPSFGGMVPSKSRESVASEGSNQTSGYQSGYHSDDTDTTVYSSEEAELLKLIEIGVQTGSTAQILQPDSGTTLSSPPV
Vascular endothelial growth factor receptor 1 (Homo sapiens), sequence (P17948 whole entry): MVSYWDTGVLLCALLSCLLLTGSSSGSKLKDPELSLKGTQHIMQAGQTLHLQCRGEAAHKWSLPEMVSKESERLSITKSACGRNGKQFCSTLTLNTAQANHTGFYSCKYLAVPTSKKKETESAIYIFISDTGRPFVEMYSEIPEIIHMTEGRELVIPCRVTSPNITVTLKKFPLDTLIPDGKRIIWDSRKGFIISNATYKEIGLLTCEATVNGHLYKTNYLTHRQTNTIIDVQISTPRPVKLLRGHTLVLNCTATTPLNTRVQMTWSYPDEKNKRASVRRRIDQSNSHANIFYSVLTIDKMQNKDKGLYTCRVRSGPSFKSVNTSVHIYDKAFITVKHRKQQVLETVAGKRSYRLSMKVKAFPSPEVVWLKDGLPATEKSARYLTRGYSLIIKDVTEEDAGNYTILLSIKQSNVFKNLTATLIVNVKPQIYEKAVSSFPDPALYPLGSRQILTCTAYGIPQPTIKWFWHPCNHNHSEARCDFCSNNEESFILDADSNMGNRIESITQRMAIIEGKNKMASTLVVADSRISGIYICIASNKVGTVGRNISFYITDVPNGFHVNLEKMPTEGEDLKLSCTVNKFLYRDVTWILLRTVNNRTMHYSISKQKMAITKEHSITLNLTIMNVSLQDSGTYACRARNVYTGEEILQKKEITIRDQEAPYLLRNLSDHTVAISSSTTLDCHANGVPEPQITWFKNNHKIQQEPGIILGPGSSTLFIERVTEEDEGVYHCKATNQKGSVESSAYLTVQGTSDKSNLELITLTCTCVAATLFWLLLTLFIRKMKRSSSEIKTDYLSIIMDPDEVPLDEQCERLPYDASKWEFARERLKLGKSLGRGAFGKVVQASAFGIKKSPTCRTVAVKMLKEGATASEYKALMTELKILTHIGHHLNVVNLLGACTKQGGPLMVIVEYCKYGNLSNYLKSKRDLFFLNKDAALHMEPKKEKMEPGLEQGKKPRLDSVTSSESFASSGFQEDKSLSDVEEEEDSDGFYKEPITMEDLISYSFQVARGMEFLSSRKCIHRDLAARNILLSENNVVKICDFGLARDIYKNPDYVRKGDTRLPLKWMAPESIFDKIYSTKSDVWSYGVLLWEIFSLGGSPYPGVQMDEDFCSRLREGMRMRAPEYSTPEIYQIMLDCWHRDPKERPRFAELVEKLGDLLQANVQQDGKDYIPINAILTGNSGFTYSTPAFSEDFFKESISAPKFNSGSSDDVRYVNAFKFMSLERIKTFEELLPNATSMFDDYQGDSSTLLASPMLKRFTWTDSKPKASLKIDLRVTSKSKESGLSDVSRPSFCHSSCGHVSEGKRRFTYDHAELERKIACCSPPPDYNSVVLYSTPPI

`N=C(N)NCCC[C@H](NC(=O)c1cccc(-c2cccc(NC(=O)CCCCCN)c2)c1)C(=O)O` came in with an Activity in [1] of 40%.
On the same count and under the same terms, the result for `N=C(N)NC(=O)CC[C@H](NC(=O)c1sccc1NS(=O)(=O)c1ccc([N+](=O)[O-])cc1)C(=O)O` reads 58%.
What is called IC50 is the concentration at which inhibition is half-maximal. The low end stands for greater potency in that assay, the high end for weaker potency in that assay. In [2] (A549, 48 h), `O=c1[nH]cc(F)c(=O)[nH]1` [FLUOROURACIL] came in with a half-maximal inhibitory concentration (IC50) of 78 µM.
`N=C(N)Nc1ccc(C[C@H](NC(=O)c2sccc2NS(=O)(=O)c2ccc(N)cc2)C(=O)O)cc1`: the Activity in [1] came to 13%.
In assay [1], `COC(=O)[C@H](CCCNC(=N)N)NC(=O)c1sccc1NS(=O)(=O)c1ccc([N+](=O)[O-])cc1` gave an Activity of 21%.
The compound `N=C(N)NCCC[C@H](NC(=O)c1sccc1NS(=O)(=O)c1ccc(N)cc1)C(=O)O` came in with an Activity in assay [1] of 78%. Also, the IC50 in assay [3] came out at 13 µM.
Compound `N=C(N)NCCC[C@H](NC(=O)c1sccc1NS(=O)(=O)c1cccc2nonc12)C(=O)O` came in with an Activity in [1] of 87%. The IC50 in assay [3] was 17 µM.
`C[C@@H](NC(=O)[C@@H]1CCCN1C(=O)[C@@H](N)CCCCN)C(=O)N[C@@H](CCCNC(=N)N)C(=O)O` showed an Activity in assay [1] of 36%.
On the same count and under the same terms, the result for `N=C(N)NCCC[C@H](NC(=O)c1sccc1S(=O)(=O)Nc1ccc(N)cc1)C(=O)O` reads 0%.
Consider `N=C(N)NCCC[C@H](NC(=O)c1sccc1NS(=O)(=O)c1cccc(N)c1)C(=O)O`, for which the Activity in [1] was 84%. Besides, the IC50 in assay [3] worked out at 14 µM.
For `N=C(N)NCCCC[C@H](NC(=O)c1sccc1NS(=O)(=O)c1ccc(N)cc1)C(=O)O`, the Activity in assay [1] turned out to be 20%.
On the same count and under the same terms, under `CN(c1ccsc1C(=O)N[C@@H](CCCNC(=N)N)C(=O)O)S(=O)(=O)c1ccc(N)cc1` stands 25%; under `N=C(N)NCCC[C@H](NC(=O)c1cccs1)C(=O)O`, 28%.
In the case of `C[C@H](NC(=O)[C@@H]1CCCN1C(=O)[C@@H](N)CCCCN)C(=O)N[C@H](CCCNC(=N)N)C(=O)O`, in assay [1], the Activity amounted to 22%.
Still for that read-out and setting: the result for `N=C(N)NCCC[C@H](NC(=O)c1ccccc1NS(=O)(=O)c1ccc(N)cc1)C(=O)O` reads 70%.
The compound `N=C(N)NCCC[C@H](NC(=O)c1sccc1NS(=O)(=O)c1ccc([N+](=O)[O-])cc1)C(=O)O` (stereo in doubt; 46) [listing 1 of 2 here] registered an IC50 in [3] (endothelial cell) of 52 µM.
As to `C[C@H](NC(=O)[C@@H]1CCCN1C(=O)[C@H](N)CCCCN)C(=O)N[C@@H](CCCNC(=N)N)C(=O)O`, the Activity in assay [1] was found to be 51%.
Consider `N=C(N)NCCC[C@@H](NC(=O)c1sccc1NS(=O)(=O)c1ccc(N)cc1)C(=O)O`, for which the Activity in assay [1] was determined as 36%.
`Cc1nc(S(=O)(=O)Nc2ccsc2C(=O)N[C@@H](CCCNC(=N)N)C(=O)O)cn1C`: the Activity in assay [1] was 88%. In assay [3], this compound gave an IC50 of 12 µM.
Compound `N=C(N)NCCC[C@H](NC(=O)C1CCN(Cc2nc(O)nc(NCCCCN)n2)CC1)C(=O)O` showed an Activity in assay [1] of 32%.
Still for that read-out and setting: the result for `N=C(N)NCCC[C@@H](CO)NC(=O)c1sccc1NS(=O)(=O)c1ccc2nsnc2c1` reads 21%; that for `C[C@H](NC(=O)[C@@H]1CCCN1C(=O)[C@@H](N)CCCCN)C(=O)N[C@@H](CCC(N)=O)C(=O)O` (H-KPAQ-OH), 19%; that for `N=C(N)NCCC[C@H](NC(=O)[C@H](Cc1ccccc1)NC(=O)[C@@H]1CCCN1C(=O)[C@@H](N)CCCCN)C(=O)O` (H-KPFR-OH), 63%.
The same measure, in the same setting: under `N=C(N)NCCCC[C@@H](CC(=O)O)NC(=O)c1sccc1NS(=O)(=O)c1ccc2nsnc2c1` stands 11%.
Take `N=C(N)NCCC[C@H](NC(=O)c1sccc1NS(=O)(=O)c1ccc([N+](=O)[O-])cc1)C(=O)O` (stereo in doubt; 38) [listing 1 of 2 here]: the IC50 in assay [3] stood at 52 µM.
As a reminder, the inhibition is how much of the control response was suppressed. For `N=C(N)NCCC[C@H](NC(=O)c1sccc1NS(=O)(=O)c1cccc2nsnc12)C(=O)O`, the Activity in assay [1] amounted to 99%. Further, the IC50 in assay [3] came to 8 µM; in [4], 3 µM; in assay [5], 7 µM; in assay [6] it was 3 µM; in assay [7] it was 23 µM. Besides, the result in assay [8], in assay [9], in assay [10] and in assay [11] was inactive. The inhibition result was “Dose-dependent effect” in assay [12] and 34% in assay [13]. The inhibition entry in [14] was “Active”. In addition, the result in assay [2] was Active.
With `N=C(N)NCCC[C@H](NC(=O)c1sccc1NS(=O)(=O)c1ccc([N+](=O)[O-])cc1)C(=O)O` (stereo in doubt; 46) [listing 2 of 2 here], the Activity in [1] turned out to be 75%.
The compound `N=C(N)NCCC[C@H](NC(=O)c1sccc1NS(=O)(=O)c1ccc(F)cc1F)C(=O)O` showed an Activity in assay [1] of 79%. In addition, the half-inhibitory concentration (IC50) in assay [3] amounted to 33 µM.
Take `C[C@H](NC(=O)[C@@H]1CCCN1C(=O)[C@@H](N)CCCCN)C(=O)N[C@@H](CCCCN)C(=O)O` (H-KPAK-OH): the Activity in assay [1] is 22%.
Same read-out and setting: the result for `N=C(N)NCCC[C@H](NC(=O)c1ccccc1S(=O)(=O)C1CCNCC1)C(=O)O` reads 10%; that for `N=C(N)NCCC[C@H](NC(=O)c1sccc1NS(=O)(=O)c1ccc([N+](=O)[O-])cc1)C(=O)O` (stereo in doubt; 38) [listing 2 of 2 here], 75%.
Regarding `CN(c1ccsc1C(=O)N[C@@H](CCCNC(=N)N)C(=O)O)S(=O)(=O)c1ccc([N+](=O)[O-])cc1`, in [1], the Activity was 42%.
In [1], `Cc1nn(C)c(Cl)c1CNc1cccc(S(=O)(=O)Nc2ccsc2C(=O)N[C@@H](CCCNC(=N)N)C(=O)O)c1` displayed an Activity of 88%. The compound also returned an IC50 in [3] of 6 µM.
In the same order, the values of `N=C(N)NCCC[C@H](NC(=O)c1sccc1NS(=O)(=O)c1ccccc1[N+](=O)[O-])C(=O)O` are 100% and 9 µM.
Regarding `N=C(N)NCCC[C@H](NC(=O)c1sccc1NS(=O)(=O)c1ccc2nsnc2c1)C(=O)NO`, the Activity in assay [1] came out at 59%.
As to `N=C(NCCC[C@H](NC(=O)c1sccc1NS(=O)(=O)c1ccc([N+](=O)[O-])cc1)C(=O)O)N[N+](=O)[O-]`, in assay [1], the Activity was found to be 3%.
For the compound `C[C@H](NC(=O)[C@@H]1CCCN1C(=O)[C@@H](N)CCCCN)C(=O)N[C@@H](CCCNC(=N)N)C(=O)O`, the Activity in assay [1] is 83%. Further, in assay [3], the IC50 is 30 µM.
In turn, `NCCCC[C@H](NC(=O)c1sccc1NS(=O)(=O)c1ccc([N+](=O)[O-])cc1)C(=O)O` returned an Activity in assay [1] of 20%.
On the same count and under the same terms, the result for `N=C(N)NCCC[C@H](NC(=O)c1cccc(-c2cccc(NC(=O)C3CCC(CN)CC3)c2)c1)C(=O)O` (some centres undefined) reads 49%.
Regarding `N=C(N)NCCC[C@H](NC(=O)c1sccc1NS(=O)(=O)c1ccccc1N)C(=O)O`, the Activity in assay [1] came to 95%. In [3], this compound returned an IC50 of 17 µM.
With `C/N=C(/NC)NCCC[C@H](NC(=O)c1sccc1NS(=O)(=O)c1ccc([N+](=O)[O-])cc1)C(=O)O`, in assay [1], the Activity came to 12%.
In the case of `Cc1oc(-c2ccc(NC(=O)CCCCN)cc2)cc1C(=O)N[C@@H](CCCNC(=N)N)C(=O)O`, the Activity in assay [1] was found to be 31%.
As for `N=C(N)NCCC[C@H](NC(=O)[C@@H]1CCCN1C(=O)[C@@H]1CCCN1C(=O)[C@@H](N)CCCCN)C(=O)O` (H-KPPR-OH), the Activity in [1] amounted to 96%. The compound also gave an IC50 in assay [3] of 14 µM.
Compound `CC(=O)Nc1ccc(S(=O)(=O)Nc2ccsc2C(=O)N[C@@H](CCCNC(=N)N)C(=O)O)cc1` gave an Activity in [1] of 84%. Further, in [3], the IC50 was 18 µM.
Regarding `N=C(N)NCCC[C@H](NC(=O)C1CCN(Cc2cccc(NC(=O)CCCCCN)c2)CC1)C(=O)O`, the Activity in assay [1] came out at 35%.
